Source: PubChem (several laboratories)
CYP2C19 activ: activators of human cytochrome P450 2C19. activation factor at 5 µM. recombinant CYP2C19, luciferin-H EGE luminescence; hits give high values; 0 = fully inhibited enzyme, 1 = untreated enzyme. AID 1025. 96,000 tested, under 10 active;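 active = activation factor of at least 2 at 5 µM in the primary screen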;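 also: 0 = wells with 2.5 mM tranylcypromine and 1 = vehicle-only wells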
Target sequence (P33261 whole entry, looked up): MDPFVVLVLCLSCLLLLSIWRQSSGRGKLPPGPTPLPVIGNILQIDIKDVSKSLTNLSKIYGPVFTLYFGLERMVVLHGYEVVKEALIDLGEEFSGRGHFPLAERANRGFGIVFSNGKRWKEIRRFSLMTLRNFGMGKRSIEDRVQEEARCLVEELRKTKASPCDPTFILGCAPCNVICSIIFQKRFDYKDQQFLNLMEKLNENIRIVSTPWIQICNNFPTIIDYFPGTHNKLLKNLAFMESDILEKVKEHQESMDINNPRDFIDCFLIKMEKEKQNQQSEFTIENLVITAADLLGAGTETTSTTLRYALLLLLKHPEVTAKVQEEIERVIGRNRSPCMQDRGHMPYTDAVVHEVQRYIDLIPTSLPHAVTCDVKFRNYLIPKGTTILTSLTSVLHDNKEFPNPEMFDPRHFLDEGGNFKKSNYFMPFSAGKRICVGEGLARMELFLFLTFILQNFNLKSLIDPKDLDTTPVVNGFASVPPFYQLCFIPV
CYP2C19 inh: human CYP2C19 inhibition. CYP2C19 Supersomes, luciferin-H EGE luminescence, 30 min. inhibition, % at 5 µM. 21% of 96,000 active. AID 778;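 active = CYP2C19 inhibition above a set limit at 5 µM in the primary screen, cut at about 50% in these data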;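 also: plate controls were negative control wells for no effect and 2.5 mM tranylcypromine positive control for full effect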
tolC growth inh: blocks growth of E. coli BW25113 tolC mutant; 2.2% of 65,000 active; OD615; growth inhibition, % at 10 µM (by protocol); AID 573;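 active = growth inhibition at or above a cutoff equal to the mean over every tested compound plus 3 SD, cut at about 60% in these data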;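 also: growth measured after 20 h incubation at 37 °C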
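Assay system: tolC-deleted E. coli BW25113. Medium: kanamycin-containing LB broth (50 µg/mL). Dosing: 10 µM final, single dose. Timing: bacterial growth with compound for 20 h at 37 °C. Detection: A615 absorbance measurement. Read-out basis: growth inhibition in percent.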
CYP2C9 activ: increases human cytochrome P450 2C9 activity; activation factor at 5 µM; 1.4% of 96,000 active; P11712; recombinant CYP2C9, luciferin-H conversion, luminescence; hits give high values; factor 1 = untreated enzyme, 0 = blocked;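 active = activation factor of 2 or more for CYP2C9 at a 5 µM dose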;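 also: 0 = sulfaphenazole-blocked wells and 1 = vehicle-only wells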
CYP2C9 inhib: blocks human cytochrome P450 2C9. CYP2C9 Supersomes, luciferin-H conversion, luminescence. inhibition, % at 5 µM. 20% of 96,000 active;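 active = blocking of liver enzyme CYP2C9 beyond about 50% at 5 µM, limit read from the data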
Ecoli WT expand: blocks growth of wild type E. coli BW25113 | growth inhibition, % at 100 µM | OD600 absorbance | AID 710 | 0.15% of 98,000 active;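 active = growth inhibition above about 50% at one test dose, limit read from the data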;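 also: growth measured after 20 h incubation at 37 °C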
Active calls of the source: *; x = no result given. Shown are actives, neighbours in structure and some others; about 29% of the full set was active somewhere.

SMILES	CYP2C19 activ	CYP2C19 inh	tolC growth inh	CYP2C9 activ	CYP2C9 inhib	Ecoli WT expand
CCc1ccc(C(=O)N2CCN(c3ccc(F)cc3)CC2)s1	0.1	87*	35	0.5	48	10
Cc1ccc(N2C(N)=C(C#N)C(c3cccnc3)C3=C2CC(C)(C)CC3=O)cc1 (stereo not given)	0.8	23	14	0.5	52*	9
O=C(NCCc1csc(-c2cccnc2)n1)c1ccc(Br)o1	0.5	52*	2	0.6	42	-4
CC1CCN(S(=O)(=O)c2ccc3c(c2)c(=O)c(C(=O)N2CCCCC2)cn3C)CC1	1	0	4	1	1	-1
CCCCCOc1ccc2oc(=O)c3c(c2c1)CCCN3C(=O)CN1CCCC(C(=O)OCC)C1 (stereo not given)	0.2	76*	x	0.1	94*	-14
COc1ccccc1NC(=O)C(=O)NNC(=O)c1ccco1	1	-4	x	1.1	-11	2
COc1cc(OC)c(NC(=O)CCNC(=O)Cn2ccc3ccccc3c2=O)cc1Cl	1	1	x	0.9	10	-9
Clc1ccc(-c2nn3c(-c4ccncc4)nnc3s2)c(Cl)c1	0.2	84*	-9	0.8	15	x
O=S(=O)(Nc1ccc(N2CCOCC2)nn1)c1ccccc1	1	-3	-17	1	5	5
COc1ccc(NC(=O)Nc2cccc(OC)c2)cc1	x	x	51	x	x	x
Cc1ccc2cccc(S(=O)(=O)Nc3ccc4c(c3)OCO4)c2n1	0	100*	3	0.7	25	-11
COc1ccc(N2CCN(C(=O)C34CCC(C)(C(=O)C3)C4(C)C)CC2)cc1 (stereo not given)	1	2	2	1.1	-7	-2
COc1ccc(CC(NC(C)=O)C(=O)NC2CCN(S(=O)(=O)c3cccc4ccccc34)CC2)cc1OC (stereo not given)	0.8	19	x	0.9	8	-2
N#CCCSc1nc(N2CCOCC2)c2c(c1C#N)CCCC2	0.1	91*	10	0	97*	-19
Cc1ccc(C(=O)COC(=O)C2CC(=O)N(c3nc(-c4ccccc4)cs3)C2)cc1 (stereo not given)	0.3	71*	x	0.2	79*	-12
COc1cc(C(=O)Nc2ccncc2)cc(OC)c1OC	0	98*	-9	0.1	86*	2
CCOC(=O)C1CCN(C(=O)c2cc(S(=O)(=O)N3CCOCC3)c(Cl)cc2Cl)CC1	0.8	16	-17	0.6	40	-4
COc1ccc(CN2CCOCC2)cc1	0.8	18	x	1.2	-17	-4
NC(=O)NC(=O)CSc1cccc(C(F)(F)F)c1	x	x	-14	x	x	1
CCOC(=O)N1CCN(CCC(=O)Nc2ccc(C)cc2)CC1	0.9	6	-4	1	3	7
CCN1CCc2nc(SCC(=O)Nc3ccc(OC)cc3)c(C#N)cc2C1	1	4	0	0.3	73*	-5
Nc1nnc(SCCOc2ccc(Br)cc2)s1	0.2	82*	12	0.8	19	7
c1ccc2c(c1)CCN(c1ncnc3c1[nH]c1ccccc13)C2	0	95*	3	0.1	95*	-2
CCOC(=O)C1C(=O)CC(=O)CC1CC(C)SCC (stereo not given)	0.9	6	-8	1.1	-10	4
O=C(CCc1ccccc1)NNC(=S)NC(=O)c1ccc(Cl)cc1	0.8	20	x	0.6	43	-6
SMILES	CYP2C19 activ	CYP2C19 inh	tolC growth inh	CYP2C9 activ	CYP2C9 inhib	Ecoli WT expand
CC(Sc1ccc2c(c1)OCCO2)C(=O)Nc1ccc2c(c1)OCO2 (stereo not given)	0	100*	4	0.1	90*	-4
COCCNC(=O)CSc1nc2cc(OC)c(OC)cc2c(=O)n1Cc1ccc(OC)cc1	0.9	11	-15	0.6	43	-3
O=C(CN1CCN(S(=O)(=O)c2ccc(Br)cc2)CC1)Nc1ccc2c(c1)OCO2	0.2	81*	6	0.4	63*	-16
COc1ccc(CNC(=O)C(C)N(Cc2ccco2)C(=O)c2snc(C(N)=O)c2N)cc1 (stereo not given)	0.2	85*	x	0.4	64*	-4
COc1ccccc1CNS(=O)(=O)c1cc(C)ccc1OC	0.1	90*	10	1.6	-61	3
COc1cc(CNc2cc(C)ccc2C)cc(OC)c1OC	0	98*	-2	0.2	82*	5
O=C(Cn1c(CO)nc2ccccc21)Nc1cc(C(F)(F)F)ccc1N1CCOCC1	0.6	38	-11	0.5	53*	1
